Data: ChEMBL document CHEMBL5724801, “EUbOPEN Chemogenomics Library - Multiplex” (2024)
Where “and” joins values, the source holds several entries; their conditions need not be identical. Identical values can stand only once.

Tests used:
HEK-293T = experiment: Multiplex assay against HEK293T; format: toxicity, cell-based; settings: human
Summary of the method: (§1)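 Live cells were stained at seeding with Hoechst33342, BioTracker Green Microtubule Cytoskeleton Dye, MitoTracker Red and Annexin V Alexa Fluor 680. Following compound addition, they were imaged on a CQ1 microscope at 37°C and 5% CO2 and gated by CellPathfinder machine learning into Hoechst high-intensity objects or normal cells, with normal cells split into healthy, pyknosed or fragmented nuclei and pyknosed cells into mitotic or apoptotic. Tubulin, mitochondrial-mass and membrane-permeability phenotypes are per cents of healthy-nucleus cells.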

U2OS = experiment: Multiplex assay against U2OS; format: toxicity, cell-based; settings: human; summary of the method: as §1
[1] = 24 h, 1 µM, compound concentration 1 uM
[2] = 24 h, 10 µM, compound concentration 10 uM
[3] = 48 h, 1 µM, compound concentration 1 uM
[4] = 48 h, 10 µM, compound concentration 10 uM
[5] = 12 h, 1 µM, compound concentration 1 uM
[6] = 12 h, 10 µM, compound concentration 10 uM

Question: What does the source list for `CC[C@H](Nc1ncnc2[nH]cnc12)c1nc2cccc(F)c2c(=O)n1-c1ccccc1` [IDELALISIB]?
Answer: Population Normal (%) (HEK-293T; [1]): 100%; Population Pyknosed Nuclei (%) (HEK-293T; [1]): 22.82% and 63.51%; Population Tubulin-Different-Phenotype (%) (HEK-293T; [1]): 9.85% and 5.41%; Total Cell Count (HEK-293T; [1]): 618 and 211; Population Apoptotic (%) (HEK-293T; [2]): 22.55% and 30.43%; Population Fragmented Nuclei (%) (HEK-293T; [2]): 2.07% and 3.7%; Population Healthy Nuclei (%) (HEK-293T; [2]): 62.76% and 25.31%; Population Hoechst High Intensity Objects (%) (HEK-293T; [2]): 0.34% and 0%; Population Membrane Permeable-Phenotype (%) (HEK-293T; [2]): 2.75% and 2.44%; Population Mitochondria Different-Phenotype (%) (HEK-293T; [2]): 40.11% and 19.51%; Population Mitotic Cells (%) (HEK-293T; [2]): 77.45% and 69.57%; Population Normal (%) (HEK-293T; [2]): 99.66% and 100%; Population Pyknosed Nuclei (%) (HEK-293T; [2]): 35.17% and 70.99%; Population Tubulin-Different-Phenotype (%) (HEK-293T; [2]): 61.54% and 26.83%; Total Cell Count (HEK-293T; [2]): 291 and 162; Population Apoptotic (%) (HEK-293T; [3]): 5.47% and 12.5%; Population Fragmented Nuclei (%) (HEK-293T; [3]): 2.71% and 1.53%; Population Healthy Nuclei (%) (HEK-293T; [3]): 87.1% and 67.82%; Population Hoechst High Intensity Objects (%) (HEK-293T; [3]): 0% and 0.38%; Population Membrane Permeable-Phenotype (%) (HEK-293T; [3]): 5.58% and 2.26%; Population Mitochondria Different-Phenotype (%) (HEK-293T; [3]): 15.63% and 14.69%; Population Mitotic Cells (%) (HEK-293T; [3]): 94.53% and 87.5%; Population Normal (%) (HEK-293T; [3]): 100% and 99.62%; Population Apoptotic (%) (HEK-293T; [4]): 17.44% and 25.24%; Population Fragmented Nuclei (%) (HEK-293T; [4]): 2.23% and 1.97%; Population Healthy Nuclei (%) (HEK-293T; [4]): 80.32% and 47.29%; Population Hoechst High Intensity Objects (%) (HEK-293T; [4]): 0.2% and 0%; Population Membrane Permeable-Phenotype (%) (HEK-293T; [4]): 6.31% and 1.04%; Population Mitochondria Different-Phenotype (%) (HEK-293T; [4]): 64.39% and 55.21%; Population Mitotic Cells (%) (HEK-293T; [4]): 82.56% and 74.76%; Population Normal (%) (HEK-293T; [4]): 99.8% and 100%; Population Pyknosed Nuclei (%) (HEK-293T; [4]): 17.44% and 50.74%; Total Cell Count (HEK-293T; [4]): 494 and 203; Population Apoptotic (%) (U2OS; [5]): 50% and 55%; Population Fragmented Nuclei (%) (U2OS; [5]): 1.02% and 4.85%; Population Healthy Nuclei (%) (U2OS; [5]): 88.24% and 85.44%; Population Hoechst High Intensity Objects (%) (U2OS; [5]): 0%; Population Membrane Permeable-Phenotype (%) (U2OS; [5]): 1.45% and 1.7%; Population Mitochondria Different-Phenotype (%) (U2OS; [5]): 0.29% and 7.39%; Population Mitotic Cells (%) (U2OS; [5]): 50% and 45%; Population Normal (%) (U2OS; [5]): 100%; Population Pyknosed Nuclei (%) (U2OS; [5]): 10.74% and 9.71%; Population Tubulin-Different-Phenotype (%) (U2OS; [5]): 3.19% and 1.14%; Total Cell Count (U2OS; [5]): 391 and 206; Population Apoptotic (%) (U2OS; [6]): 33.33% and 37.5%; Population Fragmented Nuclei (%) (U2OS; [6]): 1.17% and 2.76%; Population Healthy Nuclei (%) (U2OS; [6]): 86.55% and 75.17%; Population Hoechst High Intensity Objects (%) (U2OS; [6]): 0%; Population Membrane Permeable-Phenotype (%) (U2OS; [6]): 10.47% and 14.68%; Population Mitotic Cells (%) (U2OS; [6]): 66.67% and 62.5%; Population Normal (%) (U2OS; [6]): 100%; Population Pyknosed Nuclei (%) (U2OS; [6]): 12.28% and 22.07%; Total Cell Count (U2OS; [6]): 342 and 145; Population Apoptotic (%) (U2OS; [1]): 46.94% and 30.77%; Population Fragmented Nuclei (%) (U2OS; [1]): 1.87% and 2.83%; Population Healthy Nuclei (%) (U2OS; [1]): 88.97% and 86.64%; Population Hoechst High Intensity Objects (%) (U2OS; [1]): 0% and 0.4%; Population Membrane Permeable-Phenotype (%) (U2OS; [1]): 0.84% and 2.34%; Population Mitochondria Different-Phenotype (%) (U2OS; [1]): 0.21% and 5.14%; Population Mitotic Cells (%) (U2OS; [1]): 53.06% and 69.23%; Population Normal (%) (U2OS; [1]): 100% and 99.6%; Population Pyknosed Nuclei (%) (U2OS; [1]): 9.16% and 10.53%; Population Tubulin-Different-Phenotype (%) (U2OS; [1]): 1.68% and 0.47%; Total Cell Count (U2OS; [1]): 535 and 248; Population Apoptotic (%) (U2OS; [2]): 44.64% and 41.38%; Population Fragmented Nuclei (%) (U2OS; [2]): 2.79% and 2.6%; Population Healthy Nuclei (%) (U2OS; [2]): 84.19% and 78.57%; Population Hoechst High Intensity Objects (%) (U2OS; [2]): 0%; Population Membrane Permeable-Phenotype (%) (U2OS; [2]): 7.73% and 14.88%; Population Mitotic Cells (%) (U2OS; [2]): 55.36% and 58.62%; Population Normal (%) (U2OS; [2]): 100%; Population Pyknosed Nuclei (%) (U2OS; [2]): 13.02% and 18.83%; Population Tubulin-Different-Phenotype (%) (U2OS; [2]): 12.15% and 4.13%; Total Cell Count (U2OS; [2]): 430 and 154; Population Apoptotic (%) (U2OS; [3]): 46.67% and 39.53%; Population Fragmented Nuclei (%) (U2OS; [3]): 2.53% and 4.9%; Population Healthy Nuclei (%) (U2OS; [3]): 87.97% and 84.56%; Population Hoechst High Intensity Objects (%) (U2OS; [3]): 0%; Population Membrane Permeable-Phenotype (%) (U2OS; [3]): 0.84% and 3.48%; Population Mitochondria Different-Phenotype (%) (U2OS; [3]): 0.12% and 3.48%; Population Mitotic Cells (%) (U2OS; [3]): 53.33% and 60.47%; Population Normal (%) (U2OS; [3]): 100%; Population Pyknosed Nuclei (%) (U2OS; [3]): 9.49% and 10.54%; Population Tubulin-Different-Phenotype (%) (U2OS; [3]): 1.08% and 1.16%; Total Cell Count (U2OS; [3]): 948 and 408; Population Apoptotic (%) (U2OS; [4]): 55.68% and 62.86%; Population Fragmented Nuclei (%) (U2OS; [4]): 2.47% and 5.05%; Population Healthy Nuclei (%) (U2OS; [4]): 84.72% and 78.9%; Population Hoechst High Intensity Objects (%) (U2OS; [4]): 0%; Population Membrane Permeable-Phenotype (%) (U2OS; [4]): 3.78% and 8.72%; Population Mitotic Cells (%) (U2OS; [4]): 44.32% and 37.14%; Population Normal (%) (U2OS; [4]): 100%; Population Pyknosed Nuclei (%) (U2OS; [4]): 12.81% and 16.06%; Population Tubulin-Different-Phenotype (%) (U2OS; [4]): 5.33% and 5.23%
